Assay results: ChEMBL document CHEMBL1129609, “Synthesis and antiviral activity evaluation of some new aminoadamantane derivatives. 2” (1996)
In brackets after ≈: the same amount, converted by molar mass.

Key:
[1] = system: Human alphaherpesvirus 1; assay: Antiviral activity against TK-HSV-1 virus infected HEF cell lines.; format: functional
In short: (§1)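 Human embryonic fibroblasts, from embryonic lung or embryonic skin-muscle, infected with the virus. Endpoint is the minimum inhibitory concentration that reduces virus-induced cytopathicity by 50%. Values are averages of at least two separate experiments.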

[2] = system: Human alphaherpesvirus 1; assay: Antiviral activity against HSV-1 virus infected HEF cell lines.; format: functional; in short: as §1
[3] = system: Coxsackievirus B4; assay: Antiviral activity against Coxsackie B4 virus infected vero cell lines.; format: functional; settings: Enterovirus B
In short: (§2)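 Vero (African green monkey kidney), HeLa (human epithelial) or HEL (human embryonic lung) cell monolayers infected with the virus. Readout is the minimum inhibitory concentration that reduces virus-induced cytopathicity by 50%. Values are averages of at least two separate experiments.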

[4] = system: HeLa; assay: Effects on cell morphology of HeLa cell lines.; format: functional; settings: Homo sapiens
In short: (§3)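 HeLa (human epithelial) or Vero (African green monkey kidney) cells were examined under the microscope for changes in normal morphology. The value is the minimum concentration causing a detectable alteration, averaged from at least two separate experiments.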

[5] = system: Enterovirus C; assay: Antiviral activity against polio 1 virus infected HeLa cell lines.; format: functional; in short: as §2
[6] = system: Vesicular stomatitis virus; assay: Antiviral activity against vesicular stomatitis virus infected HeLa cell lines.; format: functional; in short: as §2
[7] = system: MDCK; assay: Antiviral activity tested against influenza A,H1N1 virus infected MDCK cell lines.; format: functional; settings: Canis lupus familiaris
[8] = system: Coxsackievirus B4; assay: Antiviral activity against Coxsackie B4 virus infected HeLa cell lines.; format: functional; settings: Enterovirus B; in short: as §2
[9] = system: HEL; assay: Inhibition of HEL cell proliferation.; format: functional; settings: Homo sapiens
In short: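 Human embryonic lung fibroblasts were used for the proliferation assay. The value is the concentration that reduces cell proliferation by 50%, averaged from at least two separate experiments.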

[10] = system: Mammalian orthoreovirus 1; assay: Antiviral activity against Reo 1 virus infected vero cell lines.; format: functional; in short: as §2
[11] = system: MDCK; assay: Antiviral activity of compound was tested against morphology virus infected MDCK cell lines.; format: functional; settings: Canis lupus familiaris
[12] = system: Vaccinia virus; assay: Antiviral activity against vaccinia virus infected HEF cell lines.; format: functional; settings: Orthopoxvirus vaccinia; in short: as §1
[13] = system: Influenza B virus; assay: Antiviral activity against influenza B virus infected MDCK cell lines.; format: functional
[14] = system: Sindbis virus; assay: Antiviral activity against sindbis virus infected Vero cell lines.; format: functional; in short: as §2
[15] = system: Human alphaherpesvirus 3; assay: Antiviral activity against TK+VZV virus infected HEL cell lines.; format: functional; in short: as §2
[16] = Antiviral activity against influenza A,H3N2 virus infected MDCK cell lines.; format: functional
[17] = system: Vesicular stomatitis virus; assay: Antiviral activity against vesicular stomatitis virus infected HEF cell lines.; format: functional; in short: as §1
[18] = system: Human betaherpesvirus 5; assay: Antiviral activity against HCMV virus infected HEL cell lines.; format: functional; in short: as §2
[19] = system: Vero; assay: Effects on cell morphology of Vero cell lines.; format: functional; settings: Chlorocebus sabaeus; in short: as §3
[20] = system: CCRF-CEM; assay: Cytotoxicity against CEM cell lines.; format: functional; settings: Homo sapiens
[21] = system: HEF; assay: Effects on cell morphology of HEF cell lines.; format: functional; settings: Homo sapiens
In short: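 Human embryonic skin-muscle fibroblasts were examined under the microscope for changes in normal cell morphology. The value is the minimum concentration causing a microscopically detectable alteration, averaged from at least two separate experiments.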

[22] = system: Human alphaherpesvirus 2; assay: Antiviral activity against HSV-2 virus infected HEF cell lines.; format: functional; in short: as §1
[23] = system: Human immunodeficiency virus 2; assay: Antiviral activity against HIV-2 virus infected CEM cell lines.; format: functional, CCRF-CEM
[24] = system: Human respirovirus 3; assay: Antiviral activity against parainfluenza 3 virus infected Vero cell lines.; format: functional; in short: as §2
[25] = Antiviral activity against influenza A,H2N2 virus infected MDCK cell lines.; format: functional
[26] = system: Semliki Forest virus; assay: Antiviral activity against Semliki forest virus infected Vero cell lines.; format: functional; in short: as §2
[27] = system: Human alphaherpesvirus 3; assay: Antiviral activity against TK-VZV virus infected HEL cell lines.; format: functional; in short: as §2
[28] = system: Human immunodeficiency virus 1; assay: Antiviral activity against HIV-1 virus infected CEM cell lines.; format: functional, CCRF-CEM
[29] = system: Vero; assay: Antiviral activity of compound was tested against sindbis virus infected vero cell lines.; format: functional; settings: Chlorocebus sabaeus; in short: as §2
[30] = system: HEF; assay: Antiviral activity of compound was tested against morphology virus infected HEF cell lines.; format: functional; settings: Homo sapiens
[31] = system: Vero; assay: Antiviral activity of compound was tested against reo1 virus infected vero cell lines.; format: functional; settings: Chlorocebus sabaeus; in short: as §2
[32] = system: HeLa; assay: Antiviral activity of compound was tested against polio-1 virus infected HeLa cell lines.; format: functional; settings: Homo sapiens; in short: as §2
[33] = system: HeLa; assay: Antiviral activity of compound was tested against stomatitis virus infected HeLa cell lines.; format: functional; settings: Homo sapiens; in short: as §2
[34] = system: Vero; assay: Antiviral activity of compound was tested against parainfluenza 3,[…] virus infected Vero cell lines.; format: functional; settings: Chlorocebus sabaeus; in short: as §2
[35] = system: MDCK; assay: Antiviral activity of compound was tested against influenza A,H3N2 virus infected MDCK cell lines.; format: functional; settings: Canis lupus familiaris
[36] = system: CCRF-CEM; assay: Antiviral activity of compound was tested against HIV-1 virus infected CEM cell lines.; format: functional; settings: Homo sapiens
[37] = system: HEL; assay: Antiviral activity of compound was tested against TK+VZV virus infected HEL cell lines.; format: functional; settings: Homo sapiens; in short: as §2
[38] = system: MDCK; assay: Antiviral activity of compound was tested against influenza […] virus infected MDCK cell lines; format: functional; settings: Canis lupus familiaris
[39] = system: Vero; assay: Antiviral activity of compound was tested against morphology virus infected Vero cell lines.; format: functional; settings: Chlorocebus sabaeus
[40] = system: HEL; assay: Antiviral activity of compound was tested against HCMV virus infected HEL cell lines.; format: functional; settings: Homo sapiens; in short: as §2
[41] = system: CCRF-CEM; assay: Antiviral activity of compound was tested against viability virus infected CEM cell lines.; format: functional; settings: Homo sapiens
[42] = system: HEL; assay: Antiviral activity of compound was tested against TK-VZV virus infected HEL cell lines.; format: functional; settings: Homo sapiens; in short: as §2
[43] = system: HEL; assay: Antiviral activity of compound was tested against proliferation virus infected HEL cell lines.; format: functional; settings: Homo sapiens
[44] = system: HeLa; assay: Antiviral activity of compound was tested against Coxsackie B4 virus infected HeLa cell lines.; format: functional; settings: Homo sapiens; in short: as §2
[45] = system: HeLa; assay: Antiviral activity of compound was tested against morphology virus infected HeLa cell lines.; format: functional; settings: Homo sapiens
[46] = system: Vero; assay: Antiviral activity of compound was tested against Coxsackie B4 virus infected vero cell lines.; format: functional; settings: Chlorocebus sabaeus; in short: as §2
[47] = system: Vero; assay: Antiviral activity of compound were tested against semliki forest virus infected vero cell lines.; format: functional; settings: Chlorocebus sabaeus; in short: as §2
[48] = system: CCRF-CEM; assay: Antiviral activity of compound were tested against HIV-2 virus infected CEM cell lines.; format: functional; settings: Homo sapiens
[49] = system: MDCK; assay: Antiviral activity of compound was tested against morphology virus infec+ted MDCK cell lines.; format: functional; settings: Canis lupus familiaris

SMILES: C1CNC(C23CC4CC(CC(C4)C2)C3)C1 (configuration not stated)
- MIC50 [1]: > 40 µg/mL
- MIC50 [2]: > 40 µg/mL
- MIC50 [3]: > 200 µg/mL
- MIC50 [4]: > 200 µg/mL
- MIC50 [5]: > 100 µg/mL
- MIC50 [6]: > 100 µg/mL
- MIC50 [7]: 15.8 µg/mL (≈ 76.9 µM)
- MIC50 [8]: > 100 µg/mL
- MIC50 [9]: > 50 µg/mL
- MIC50 [10]: > 200 µg/mL
- MIC50 [11]: 250 µg/mL (≈ 1220 µM)
- MIC50 [12]: > 40 µg/mL
- MIC50 [13]: 12 µg/mL (≈ 58.4 µM)
- MIC50 [14]: > 200 µg/mL
- MIC50 [15]: > 50 µg/mL
- MIC50 [16]: 12.4 µg/mL (≈ 60.4 µM)
- MIC50 [17]: > 40 µg/mL
- MIC50 [18]: > 50 µg/mL
- MIC50 [19]: 400 µg/mL (≈ 1950 µM)
- MIC50 [20]: 56 µg/mL (≈ 273 µM)
- MIC50 [21]: 100 µg/mL (≈ 487 µM)
- MIC50 [22]: > 40 µg/mL
- MIC50 [23]: > 40 µg/mL
- MIC50 [24]: > 200 µg/mL
- MIC50 [25]: 0.6 µg/mL (≈ 2.92 µM)
- MIC50 [26]: > 200 µg/mL
- MIC50 [27]: > 50 µg/mL
- MIC50 [28]: > 40 µg/mL

SMILES: CN1CCOCC12C1CC3CC(C1)CC2C3 (configuration not stated)
- MIC50 [29]: > 400 µg/mL
- MIC50 [1]: > 400 µg/mL
- MIC50 [30]: > 400 µg/mL
- MIC50 [2]: > 400 µg/mL
- MIC50 [31]: > 400 µg/mL
- MIC50 [7]: 22 µg/mL (≈ 99.4 µM)
- MIC50 [32]: > 400 µg/mL
- MIC50 [33]: > 400 µg/mL
- MIC50 [34]: > 400 µg/mL
- MIC50 [35]: 53 µg/mL (≈ 239 µM)
- MIC50 [11]: > 250 µg/mL
- MIC50 [36]: 158 µg/mL (≈ 714 µM)
- MIC50 [12]: > 400 µg/mL
- MIC50 [37]: > 50 µg/mL
- MIC50 [38]: 60 µg/mL (≈ 271 µM)
- MIC50 [17]: > 400 µg/mL
- MIC50 [39]: > 400 µg/mL
- MIC50 [40]: > 50 µg/mL
- MIC50 [41]: > 200 µg/mL
- MIC50 [22]: > 400 µg/mL
- MIC50 [42]: > 50 µg/mL
- MIC50 [25]: 4.3 µg/mL (≈ 19.4 µM)
- MIC50 [43]: > 50 µg/mL
- MIC50 [44]: > 400 µg/mL
- MIC50 [45]: > 400 µg/mL
- MIC50 [46]: > 400 µg/mL
- MIC50 [47]: > 400 µg/mL
- MIC50 [48]: > 200 µg/mL

SMILES: CN1CCCC1C12CC3CC(CC(C3)C1)C2 (configuration not stated)
- MIC50 [1]: > 100 µg/mL
- MIC50 [2]: > 100 µg/mL
- MIC50 [3]: > 400 µg/mL
- MIC50 [4]: > 400 µg/mL
- MIC50 [5]: > 400 µg/mL
- MIC50 [6]: > 400 µg/mL
- MIC50 [7]: > 34 µg/mL
- MIC50 [8]: > 400 µg/mL
- MIC50 [9]: > 50 µg/mL
- MIC50 [10]: > 400 µg/mL
- MIC50 [12]: > 100 µg/mL
- MIC50 [13]: 60 µg/mL (≈ 274 µM)
- MIC50 [14]: > 400 µg/mL
- MIC50 [15]: > 50 µg/mL
- MIC50 [16]: 60 µg/mL (≈ 274 µM)
- MIC50 [17]: > 100 µg/mL
- MIC50 [18]: > 50 µg/mL
- MIC50 [19]: > 400 µg/mL
- MIC50 [20]: 120 µg/mL (≈ 547 µM)
- MIC50 [21]: 200 µg/mL (≈ 912 µM)
- MIC50 [22]: > 100 µg/mL
- MIC50 [23]: > 40 µg/mL
- MIC50 [24]: > 400 µg/mL
- MIC50 [25]: 16.5 µg/mL (≈ 75.2 µM)
- MIC50 [49]: 250 µg/mL (≈ 1140 µM)
- MIC50 [26]: > 400 µg/mL
- MIC50 [27]: > 50 µg/mL
- MIC50 [28]: > 40 µg/mL

SMILES: C1CCC2(NC1)C1CC3CC(C1)CC2C3 (configuration not stated)
- MIC50 [1]: > 200 µg/mL
- MIC50 [2]: 100 µg/mL (≈ 487 µM)
- MIC50 [3]: > 400 µg/mL
- MIC50 [4]: > 400 µg/mL
- MIC50 [5]: > 400 µg/mL
- MIC50 [6]: > 400 µg/mL
- MIC50 [7]: > 35 µg/mL
- MIC50 [8]: > 400 µg/mL
- MIC50 [9]: > 50 µg/mL
- MIC50 [10]: > 400 µg/mL
- MIC50 [12]: > 200 µg/mL
- MIC50 [13]: 60 µg/mL (≈ 292 µM)
- MIC50 [14]: > 400 µg/mL
- MIC50 [15]: > 50 µg/mL
- MIC50 [16]: 43 µg/mL (≈ 209 µM)
- MIC50 [17]: > 200 µg/mL
- MIC50 [18]: > 50 µg/mL
- MIC50 [19]: > 400 µg/mL
- MIC50 [20]: 93 µg/mL (≈ 453 µM)
- MIC50 [21]: 400 µg/mL (≈ 1950 µM)
- MIC50 [22]: > 200 µg/mL
- MIC50 [23]: > 40 µg/mL
- MIC50 [24]: > 400 µg/mL
- MIC50 [25]: 0.24 µg/mL (≈ 1.17 µM)
- MIC50 [49]: > 250 µg/mL
- MIC50 [26]: > 400 µg/mL
- MIC50 [27]: > 50 µg/mL
- MIC50 [28]: > 40 µg/mL
